Test results reported in ChEMBL document CHEMBL3817776, “Discovery and Structure-Activity Relationships of the Neoseptins: A New Class of Toll-like Receptor-4 (TLR4) Agonists” (J Med Chem, 2016).
Calls of active or inactive are those of the source. Unless noted, no cut-off for these calls is given here.

Assays:
Macrophage [1] = assay: Induction of TNFalpha release in C57BL/6J mouse macrophages harboring TLR9 CpG3/CpG3 mutant at 50 uM after 4 hrs by ELISA; format: functional, cell-based
Summary of the method: (§1)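 Macrophages taken from mice carrying disabling germline mutations or knockouts in TLR or signaling-pathway genes. Exposed to compound at 50 µM; TNF-α released into the medium measured by ELISA. Results representative of two independent experiments; error bars SEM.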

Macrophage [2] = assay: Induction of TNFalpha release in C57BL/6J mouse macrophages harboring TLR7 rsq1/rsq1 mutant at 50 uM after 4 hrs by ELISA; format: functional, cell-based; summary of the method: as §1
Macrophage [3] = assay: Induction of TNFalpha release in TLR3 deficient C57BL/6J mouse macrophages at 50 uM after 4 hrs by ELISA; format: functional, cell-based; summary of the method: as §1
Mus musculus [4] = assay: Adjuvant activity in C57BL/6J mouse assessed as increase in OVA-specific IgG2b levels at 250 mg/kg, im after 21 days by ELISA; format: functional, organism-based
Summary of the method: (§2)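 C57BL/6 mice, 4 per group, immunized i.m. with 100 µg ovalbumin (endotoxin <1 EU/mg) plus compound in propylene glycol vehicle, or vehicle alone. OVA-specific IgG subclasses in serum titrated by ELISA at day 21. Mean ± SEM.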

Macrophage [5] = assay: Induction of TNFalpha release in C57BL/6J mouse macrophages harboring TLR6 int/int mutant at 50 uM after 4 hrs by ELISA; format: functional, cell-based; summary of the method: as §1
Mus musculus [6] = assay: Adjuvant activity in C57BL/6J mouse assessed as increase in OVA-specific IgG1 levels up to 250 mg/kg, im after 21 days by ELISA; format: functional, organism-based; summary of the method: as §2
Mus musculus [7] = assay: Adjuvant activity in C57BL/6J mouse assessed as increase in OVA-specific IgG3 levels at 250 mg/kg, im after 21 days by ELISA; format: functional, organism-based; summary of the method: as §2
[8] = target: T1, Toll-like receptor 4 (Mus musculus) (UniProt Q9QUK6); assay: Agonist activity at TLR4 receptor in C57BL/6J mouse macrophages harboring Ticam1 Lps2/Lps2 mutant assessed as induction of TNFalpha release at 50 uM after 4 hrs by ELISA; summary of the method: as §1
T1 sequence (whole entry): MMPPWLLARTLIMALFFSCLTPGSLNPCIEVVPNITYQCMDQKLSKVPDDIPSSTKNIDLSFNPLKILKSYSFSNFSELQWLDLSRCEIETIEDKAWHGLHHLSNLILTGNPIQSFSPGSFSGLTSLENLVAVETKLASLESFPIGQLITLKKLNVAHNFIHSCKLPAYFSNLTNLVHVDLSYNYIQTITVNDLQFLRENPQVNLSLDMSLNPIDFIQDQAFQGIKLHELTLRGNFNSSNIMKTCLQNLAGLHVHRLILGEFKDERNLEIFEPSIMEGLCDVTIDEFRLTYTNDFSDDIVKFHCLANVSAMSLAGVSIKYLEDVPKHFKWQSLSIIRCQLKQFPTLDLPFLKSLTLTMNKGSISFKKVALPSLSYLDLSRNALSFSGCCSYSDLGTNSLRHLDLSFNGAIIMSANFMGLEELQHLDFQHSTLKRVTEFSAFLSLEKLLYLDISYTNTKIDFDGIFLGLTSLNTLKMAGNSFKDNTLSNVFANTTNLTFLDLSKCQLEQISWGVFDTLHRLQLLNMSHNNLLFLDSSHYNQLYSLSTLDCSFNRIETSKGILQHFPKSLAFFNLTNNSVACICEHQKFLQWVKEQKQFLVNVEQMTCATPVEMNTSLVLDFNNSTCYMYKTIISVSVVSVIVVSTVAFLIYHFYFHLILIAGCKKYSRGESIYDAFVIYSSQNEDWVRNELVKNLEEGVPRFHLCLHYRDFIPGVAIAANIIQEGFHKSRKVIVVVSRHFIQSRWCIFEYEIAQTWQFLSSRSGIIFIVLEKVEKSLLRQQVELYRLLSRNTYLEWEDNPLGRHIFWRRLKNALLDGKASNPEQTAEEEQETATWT

[9] = target: T1, Toll-like receptor 4 (Mus musculus); assay: Agonist activity at TLR4 receptor in LY96 deficient C57BL/6J mouse macrophages assessed as induction of TNFalpha release at 50 uM after 4 hrs by ELISA; summary of the method: as §1
[10] = target: T1, Toll-like receptor 4 (Mus musculus); assay: (§3) Agonist activity at TLR4 in C57BL/6J mouse macrophages assessed as stimulation of TNFalpha release after 4 hrs by ELISA
Summary of the method: (§4)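 Peritoneal macrophages from wild-type C57BL/6J mice, collected by PBS lavage and cultured in DMEM/10% FBS at 37 °C, 5% CO2. Seeded at 1 × 10^5 cells/well and treated 4 h with compound in DMSO (0.5% final) beside ultra-pure LPS and DMSO controls. Supernatant TNF-α measured by ELISA; mean of triplicates.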

Toll-like receptor 4 = target: T2, Toll-like receptor 4 (Mus musculus, UniProt Q9QUK6); assay: as §3; summary of the method: as §4
T2 sequence (Q9QUK6 whole entry): T1 sequence (whole entry)

[11] = target: T1, Toll-like receptor 4 (Mus musculus); assay: Agonist activity at TLR4 receptor in C57BL/6J mouse macrophages harboring Ikbkg panr2/Y mutant assessed as induction of TNFalpha release at 50 uM after 4 hrs by ELISA; summary of the method: as §1
Mus musculus [12] = assay: Adjuvant activity in C57BL/6J mouse assessed as increase in OVA-specific IgG2a levels at 250 mg/kg, im after 21 days by ELISA; format: functional, organism-based; summary of the method: as §2
[13] = target: T1, Toll-like receptor 4 (Mus musculus); assay: Agonist activity at TLR4 receptor in C57BL/6J mouse macrophages harboring Irak4 otiose/otiose mutant assessed as induction of TNFalpha release at 50 uM after 4 hrs by ELISA; summary of the method: as §1
Macrophage [14] = assay: Induction of TNFalpha release in C57BL/6J mouse macrophages harboring TLR2 ingd/ingd mutant at 50 uM after 4 hrs by ELISA; format: functional, cell-based; summary of the method: as §1
Mus musculus [15] = species on record: Mus musculus; assay: Agonist activity at TLR4 lps3/lps3 mutant in C57BL/6J mouse macrophages assessed as stimulated release of TNFalpha after 4 hrs by ELISA; summary of the method: as §1
[16] = target: T1, Toll-like receptor 4 (Mus musculus); assay: Agonist activity at TLR4 receptor in C57BL/6J mouse macrophages harboring MYD88 poc/poc mutant assessed as induction of TNFalpha release at 50 uM after 4 hrs by ELISA; summary of the method: as §1
Macrophage [17] = assay: Induction of TNFalpha release in C57BL/6J mouse macrophages harboring CD14 hdl/hdl mutant at 50 uM after 4 hrs by ELISA; format: functional, cell-based; summary of the method: as §1
[18] = target: T1, Toll-like receptor 4 (Mus musculus); assay: Agonist activity at TLR4 in C57BL/6J mouse macrophages assessed as stimulation of TNFalpha release at 50 uM after 4 hrs by ELISA; summary of the method: as §4

| Activity [8] | Activity [9] | Activity [10] | EC50 (Toll-like receptor 4) [µM] | Activity [11] | Activity [13] | Activity (Mus musculus [15]) | Activity [16] | Activity [18] | Compound | Activity (Macrophage [1]) | Activity (Macrophage [2]) | Activity (Macrophage [3]) | Activity (Mus musculus [4]) | Activity (Macrophage [5]) | Activity (Mus musculus [6]) | Activity (Mus musculus [7]) | Activity (Mus musculus [12]) | Activity (Macrophage [14]) | Activity (Macrophage [17]) |
| --- | --- | --- | --- | --- | --- | --- | --- | --- | --- | --- | --- | --- | --- | --- | --- | --- | --- | --- | --- |
| inactive | inactive | Dose-dependent effect | 18.5 | inactive | inactive | inactive | inactive | – | CC(C)(C)OC(=O)[C@H](CCc1ccccc1)NC(=O)c1ccc(N)c(CCc2ccc(O)cc2)c1 | Active | Active | Active | Active | Active | Dose-dependent effect | Active | Active | Active | Active |
| – | – | Dose-dependent effect | 20.7 | – | – | – | – | – | CC(C)(C)OC(=O)[C@H](CCc1ccccc1)NC(=O)c1ccc(N)c(OCCc2ccc(O)cc2)c1 | – | – | – | – | – | – | – | – | – | – |
| – | – | – | 22.2 | – | – | – | – | Active | COc1ccc(CC[C@H](NC(=O)c2ccc(N)c(CCc3ccc(O)cc3)c2)C(=O)OC(C)(C)C)cc1 | – | – | – | – | – | – | – | – | – | – |
